In ChEMBL document CHEMBL1151705, “Novel azalides derived from 16-membered macrolides. Part II: Isolation of the linear 9-formylcarboxylic acid and its sequential macrocyclization with an amino alcohol or an azidoamine” (2008):
Converted amounts (≈) assume the structure as drawn.

Columns and labels:
Type in all cases: functional
Streptococcus pneumoniae [1] = test: Antimicrobial activity against Streptococcus pneumoniae 8 expressing inducible ermB after 20 hrs by agar dilution method
In short: (§1)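 Streptococci, H. influenzae and M. catarrhalis were precultured on blood agar plates. Suspensions of about 10⁶ CFU/ml were inoculated onto sensitivity disk agar supplemented with 5% horse blood and incubated at 37 °C for 20 h. MIC was read as the lowest drug concentration with no visible growth.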

Streptococcus pneumoniae [2] = test: Antimicrobial activity against Streptococcus pneumoniae 9 expressing mefA after 20 hrs by agar dilution method; in short: as §1
Streptococcus pneumoniae [3] = test: Antimicrobial activity against Streptococcus pneumoniae 10 expressing mefA after 20 hrs by agar dilution method; in short: as §1
Streptococcus pyogenes [4] = test: Antimicrobial activity against drug-susceptible Streptococcus pyogenes 1 after 20 hrs by agar dilution method; in short: as §1
Streptococcus pyogenes [5] = test: Antimicrobial activity against Streptococcus pyogenes 2 constitutively expressing ermB after 20 hrs by agar dilution method; in short: as §1
Streptococcus pyogenes [6] = test: Antimicrobial activity against Streptococcus pyogenes 3 expressing mefA after 20 hrs by agar dilution method; in short: as §1
Moraxella catarrhalis [7] = test: Antimicrobial activity against drug-susceptible Moraxella catarrhalis 1 after 20 hrs by agar dilution method; in short: as §1
Moraxella catarrhalis [8] = test: Antimicrobial activity against drug-susceptible Moraxella catarrhalis 2 after 20 hrs by agar dilution method; in short: as §1
Haemophilus influenzae [9] = test: Antimicrobial activity against drug-susceptible Haemophilus influenzae 1 after 20 hrs by agar dilution method; in short: as §1
Haemophilus influenzae [10] = test: Antimicrobial activity against drug-susceptible Haemophilus influenzae 2 after 20 hrs by agar dilution method; in short: as §1
Haemophilus influenzae [11] = test: Antimicrobial activity against drug-susceptible Haemophilus influenzae 3 after 20 hrs by agar dilution method; in short: as §1
Haemophilus influenzae [12] = test: Antimicrobial activity against drug-susceptible Haemophilus influenzae 4 after 20 hrs by agar dilution method; in short: as §1
Staphylococcus aureus [13] = test: Antimicrobial activity against drug-susceptible Staphylococcus aureus 209P JC-1 after 20 hrs by agar dilution method
In short: (§2)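 Agar dilution MIC. S. aureus seed culture was grown in sensitivity test broth. Cell suspension (about 10⁶ CFU/ml) was inoculated onto sensitivity disk agar with 5% horse blood and incubated at 37 °C for 20 h. MIC was the lowest drug concentration that prevented visible growth.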

Staphylococcus aureus [14] = test: Antimicrobial activity against drug-susceptible Staphylococcus aureus 2 after 20 hrs by agar dilution method; in short: as §2
Staphylococcus aureus [15] = test: Antimicrobial activity against drug-susceptible Staphylococcus aureus 3 after 20 hrs by agar dilution method; in short: as §2
Staphylococcus aureus [16] = test: Antimicrobial activity against Staphylococcus aureus 4 constitutively expressing ermA after 20 hrs by agar dilution method; in short: as §2
Staphylococcus aureus [17] = test: Antimicrobial activity against Staphylococcus aureus 5 expressing inducible ermB after 20 hrs by agar dilution method; in short: as §2
Streptococcus pneumoniae [18] = test: Antimicrobial activity against drug-susceptible Streptococcus pneumoniae DP1 Type1 after 20 hrs by agar dilution method; in short: as §1
Streptococcus pneumoniae [19] = test: Antimicrobial activity against drug-susceptible Streptococcus pneumoniae 2 after 20 hrs by agar dilution method; in short: as §1
Streptococcus pneumoniae [20] = test: Antimicrobial activity against drug-susceptible Streptococcus pneumoniae 3 after 20 hrs by agar dilution method; in short: as §1
Streptococcus pneumoniae [21] = test: Antimicrobial activity against Streptococcus pneumoniae 4 constitutively expressing ermB after 20 hrs by agar dilution method; conditions: Streptococcus pneumoniae, 20 h; read-out: MIC; in short: as §1
Streptococcus pneumoniae [22] = test: Antimicrobial activity against Streptococcus pneumoniae 5 constitutively expressing ermB/mefA after 20 hrs by agar dilution method; conditions: Streptococcus pneumoniae, 20 h; read-out: MIC; in short: as §1
Streptococcus pneumoniae [23] = test: Antimicrobial activity against Streptococcus pneumoniae 6 constitutively expressing ermB after 20 hrs by agar dilution method; conditions: Streptococcus pneumoniae, 20 h; read-out: MIC; in short: as §1
Streptococcus pneumoniae [24] = test: Antimicrobial activity against Streptococcus pneumoniae 7 expressing inducible ermB after 20 hrs by agar dilution method; in short: as §1
Staphylococcus aureus [25] = test: Antimicrobial activity against Staphylococcus aureus 6 expressing inducible ermB after 20 hrs by agar dilution method; in short: as §2
[26] = Streptococcus pneumoniae, 20 h, read-out: MIC
[27] = Streptococcus pyogenes, 20 h, read-out: MIC
[28] = Moraxella catarrhalis, 20 h, read-out: MIC
[29] = Haemophilus influenzae, 20 h, read-out: MIC
[30] = Staphylococcus aureus, 209P, 20 h, read-out: MIC
[31] = Staphylococcus aureus, 20 h, read-out: MIC

SMILES | MIC (Streptococcus pneumoniae [2]; [26]) [µg/mL] | MIC (Streptococcus pneumoniae [3]; [26]) [µg/mL] | MIC (Streptococcus pyogenes [5]) [µg/mL] | MIC (Streptococcus pyogenes [6]; [27]) [µg/mL] | MIC (Moraxella catarrhalis [7]; [28]) [µg/mL] | MIC (Moraxella catarrhalis [8]; [28]) [µg/mL] | MIC (Haemophilus influenzae [9]; [29]) [µg/mL] | MIC (Haemophilus influenzae [11]; [29]) [µg/mL] | MIC (Haemophilus influenzae [12]; [29]) [µg/mL] | MIC (Staphylococcus aureus [13]; [30]) [µg/mL] | MIC (Staphylococcus aureus [14]; [31]) [µg/mL] | MIC (Staphylococcus aureus [15]; [31]) [µg/mL] | MIC (Staphylococcus aureus [16]) [µg/mL] | MIC (Staphylococcus aureus [17]; [31]) [µg/mL] | MIC (Streptococcus pneumoniae [18]; [26]) [µg/mL] | MIC (Streptococcus pneumoniae [19]; [26]) [µg/mL] | MIC (Streptococcus pneumoniae [20]; [26]) [µg/mL] | MIC (Streptococcus pneumoniae [21]) [µg/mL] | MIC (Streptococcus pneumoniae [22]) [µg/mL] | MIC (Streptococcus pneumoniae [23]) [µg/mL] | other results
CCOC(=O)[C@H]1[C@H](C)O[C@@H](O[C@H]2[C@H](N(C)C)[C@@H](O)[C@H](O[C@H]3[C@@H](CC=O)C[C@@H](C)[C@@H](O)CN(C)CC(/C=C/Cc4ccc5ncccc5c4)CCOC(=O)C[C@@H](OC(=O)CC)[C@@H]3OC)O[C@@H]2C)C[C@@]1(C)O (some centres not stated) | 0.015 (≈ 0.0152 µM) | 0.015 (≈ 0.0152 µM) | > 128 | 0.25 (≈ 0.253 µM) | 1 (≈ 1.01 µM) | 1 (≈ 1.01 µM) | 32 (≈ 32.4 µM) | 8 (≈ 8.11 µM) | 8 (≈ 8.11 µM) | 0.13 (≈ 0.132 µM) | 0.25 (≈ 0.253 µM) | 0.13 (≈ 0.132 µM) | > 128 | 0.13 (≈ 0.132 µM) | 0.015 (≈ 0.0152 µM) | 0.03 (≈ 0.0304 µM) | 0.015 (≈ 0.0152 µM) | > 128 | > 128 | 128 (≈ 130 µM) | MIC (Streptococcus pneumoniae [1]; [26]): 2 µg/mL (≈ 2.03 µM); MIC (Streptococcus pyogenes [4]; [27]): 0.03 µg/mL (≈ 0.0304 µM); MIC (Haemophilus influenzae [10]; [29]): 2 µg/mL (≈ 2.03 µM); MIC (Streptococcus pneumoniae [24]; [26]): 2 µg/mL (≈ 2.03 µM); MIC (Staphylococcus aureus [25]): 0.25 µg/mL (≈ 0.253 µM)
CCOC(=O)[C@H]1[C@H](C)O[C@@H](O[C@H]2[C@H](N(C)C)[C@@H](O)[C@H](O[C@H]3[C@@H](CC=O)C[C@@H](C)[C@@H](O)CN(C)CCC[C@H](CCCc4cnc5ccccc5c4)OC(=O)C[C@@H](OC(=O)CC)[C@@H]3OC)O[C@@H]2C)C[C@@]1(C)O | 0.015 (≈ 0.0152 µM) | 0.015 (≈ 0.0152 µM) | > 128 | 0.13 (≈ 0.132 µM) | 1 (≈ 1.01 µM) | 1 (≈ 1.01 µM) | 32 (≈ 32.4 µM) | 8 (≈ 8.1 µM) | 8 (≈ 8.1 µM) | 0.13 (≈ 0.132 µM) | 0.25 (≈ 0.253 µM) | 0.13 (≈ 0.132 µM) | > 128 | 0.13 (≈ 0.132 µM) | < 0.008 | 0.015 (≈ 0.0152 µM) | < 0.008 | 128 (≈ 130 µM) | 128 (≈ 130 µM) | 128 (≈ 130 µM) | MIC (Streptococcus pneumoniae [1]; [26]): 4 µg/mL (≈ 4.05 µM); MIC (Streptococcus pyogenes [4]; [27]): 0.015 µg/mL (≈ 0.0152 µM); MIC (Haemophilus influenzae [10]; [29]): 2 µg/mL (≈ 2.02 µM); MIC (Streptococcus pneumoniae [24]; [26]): 4 µg/mL (≈ 4.05 µM); MIC (Staphylococcus aureus [25]): 0.25 µg/mL (≈ 0.253 µM)
CCOC(=O)[C@H]1[C@H](C)O[C@@H](O[C@H]2[C@H](N(C)C)[C@@H](O)[C@H](O[C@H]3[C@@H](CC=O)C[C@@H](C)[C@@H](O)CN(C)CC(CCCc4ccnc5ccccc45)CCOC(=O)C[C@@H](OC(=O)CC)[C@@H]3OC)O[C@@H]2C)C[C@@]1(C)O (stereo in doubt; form 1) | 0.03 (≈ 0.0304 µM) | 0.03 (≈ 0.0304 µM) | > 128 | 0.25 (≈ 0.253 µM) | 1 (≈ 1.01 µM) | 1 (≈ 1.01 µM) | 32 (≈ 32.4 µM) | 8 (≈ 8.1 µM) | 8 (≈ 8.1 µM) | 0.25 (≈ 0.253 µM) | 0.5 (≈ 0.506 µM) | 0.25 (≈ 0.253 µM) | > 128 | 0.25 (≈ 0.253 µM) | 0.015 (≈ 0.0152 µM) | 0.03 (≈ 0.0304 µM) | 0.03 (≈ 0.0304 µM) | > 128 | > 128 | > 128 | MIC (Streptococcus pneumoniae [1]; [26]): 16 µg/mL (≈ 16.2 µM); MIC (Streptococcus pyogenes [4]; [27]): 0.06 µg/mL (≈ 0.0607 µM); MIC (Streptococcus pneumoniae [24]; [26]): 16 µg/mL (≈ 16.2 µM); MIC (Staphylococcus aureus [25]): 0.5 µg/mL (≈ 0.506 µM)
CCOC(=O)[C@H]1[C@H](C)O[C@@H](O[C@H]2[C@H](N(C)C)[C@@H](O)[C@H](O[C@H]3[C@@H](CC=O)C[C@@H](C)[C@@H](O)CN(C)CCC(C/C=C/c4cnc5ccccc5c4)NC(=O)C[C@@H](OC(=O)CC)[C@@H]3OC)O[C@@H]2C)C[C@@]1(C)O (stereo in doubt; form 2) | – | – | – | – | – | – | – | – | – | – | – | – | – | – | – | – | – | – | – | – | MIC (Streptococcus pneumoniae [1]): >128 µg/mL; MIC (Streptococcus pneumoniae [2]): 0.5 µg/mL (≈ 0.515 µM); MIC (Streptococcus pneumoniae [3]): 0.25 µg/mL (≈ 0.257 µM); MIC (Streptococcus pyogenes [4]): 0.5 µg/mL (≈ 0.515 µM); MIC (Streptococcus pyogenes [6]): 4 µg/mL (≈ 4.12 µM); MIC (Moraxella catarrhalis [7]): 8 µg/mL (≈ 8.24 µM); MIC (Moraxella catarrhalis [8]): 4 µg/mL (≈ 4.12 µM); MIC (Haemophilus influenzae [9]): 64 µg/mL (≈ 65.9 µM); MIC (Haemophilus influenzae [10]): 4 µg/mL (≈ 4.12 µM); MIC (Haemophilus influenzae [11]): 16 µg/mL (≈ 16.5 µM); MIC (Haemophilus influenzae [12]): 32 µg/mL (≈ 32.9 µM); MIC (Staphylococcus aureus [13]): 1 µg/mL (≈ 1.03 µM); MIC (Staphylococcus aureus [14]): 2 µg/mL (≈ 2.06 µM); MIC (Staphylococcus aureus [15]): 0.5 µg/mL (≈ 0.515 µM); MIC (Staphylococcus aureus [17]): 1 µg/mL (≈ 1.03 µM); MIC (Streptococcus pneumoniae [18]): 0.13 µg/mL (≈ 0.134 µM); MIC (Streptococcus pneumoniae [19]): 0.25 µg/mL (≈ 0.257 µM); MIC (Streptococcus pneumoniae [20]): 0.25 µg/mL (≈ 0.257 µM); MIC (Streptococcus pneumoniae [24]): >128 µg/mL
CCOC(=O)[C@H]1[C@H](C)O[C@@H](O[C@H]2[C@H](N(C)C)[C@@H](O)[C@H](O[C@H]3[C@@H](CC=O)C[C@@H](C)[C@@H](O)CN(C)CC(/C=C/Cc4ccnc5ccccc45)CCOC(=O)C[C@@H](OC(=O)CC)[C@@H]3OC)O[C@@H]2C)C[C@@]1(C)O (stereo in doubt; form 1) | 0.03 (≈ 0.0304 µM) | 0.03 (≈ 0.0304 µM) | > 128 | 0.13 (≈ 0.132 µM) | 1 (≈ 1.01 µM) | 1 (≈ 1.01 µM) | 16 (≈ 16.2 µM) | 8 (≈ 8.11 µM) | 8 (≈ 8.11 µM) | 0.13 (≈ 0.132 µM) | 0.5 (≈ 0.507 µM) | 0.13 (≈ 0.132 µM) | > 128 | 0.13 (≈ 0.132 µM) | 0.015 (≈ 0.0152 µM) | 0.03 (≈ 0.0304 µM) | 0.03 (≈ 0.0304 µM) | > 128 | > 128 | > 128 | MIC (Streptococcus pneumoniae [1]): 8 µg/mL (≈ 8.11 µM); MIC (Streptococcus pyogenes [4]): 0.03 µg/mL (≈ 0.0304 µM); MIC (Streptococcus pneumoniae [24]): 8 µg/mL (≈ 8.11 µM); MIC (Staphylococcus aureus [25]): 0.25 µg/mL (≈ 0.253 µM)
